# Source: ChEMBL document CHEMBL1154737, “Design, synthesis, and biological evaluation of substituted naphthalene imides and diimides as anticancer agent” (J Med Chem, 2009)
# pEC50, pIC50: −log10 of the molar value. Activity calls are given as the source filed them. The rule behind the calls is not given here.
# Assays:
# CCRF-CEM [1] = experiment: Cytotoxicity against human CCRF-CEM cells at 10 uM after 72 hrs by MTT assay; format: functional, cell-based
# How it was run: (§1)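 MTT growth-inhibition assay on SKBR-3 breast cancer and CEM leukemia cells, 72 h exposure over 0.1–10 μM. IC50 is the concentration giving 50% growth inhibition, derived by linear regression and reported as a mean of six experiments. Single-concentration entries are taken at 10 μM, the top of the range.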
# [2] = biological target: DNA topoisomerase 2-alpha (Homo sapiens) (UniProt P11388); experiment: Stimulation of human recombinant topoisomerase 2alpha-mediated SV40 DNA cleavage at 50 uM after 45 mins by PAGE
# How it was run: (§2)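 Cleavage assay with recombinant human DNA topoisomerase IIα, using SV40 DNA as substrate, to test for stimulation of DNA cleavage (poison activity).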
# [3] = biological target: DNA topoisomerase 2-alpha (Homo sapiens) (UniProt P11388); experiment: Stimulation of human recombinant topoisomerase 2alpha-mediated SV40 DNA cleavage at 10 uM after 45 mins by PAGE; how it was run: as §2
# SK-BR-3 [4] = experiment: Cytotoxicity against human SKBR3 cells after 72 hrs by MTT assay; format: functional, cell-based; settings: SK-BR-3, 72 h; how it was run: as §1
# H9c2 = experiment: Induction of apoptosis in rat H9c2 cells assessed as caspase 3 activation at 5 uM after 24 hrs by DEVDase activity assay; format: cell-based; settings: h9c2, 24 h
# How it was run: (§3)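 SH-SY5Y neuroblastoma, H9c2 heart and Jurkat T cells treated 24 h with 5 μM. Caspase (DEVDase) activation measured, reported as mean ± SEM of triplicates.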
# HL-60 [5] = experiment: Cytotoxicity against human HL60 cells after 24 hrs by dye exclusion assay; settings: HL-60, 24 h
# Jurkat = experiment: Induction of apoptosis in human Jurkat T cells assessed as caspase 3 activation at 5 uM after 24 hrs by DEVDase activity assay; format: functional, cell-based; how it was run: as §3
# SH-SY5Y [6] = experiment: Cytotoxicity against human SH-SY5Y assessed as cell survival at 1 uM after 72 hrs by trypan blue exclusion assay; format: functional; settings: read-out: Survival
# How it was run: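 SH-SY5Y neuroblastoma cells incubated with compound at 1 to 5 μM for the indicated times, including 24 h and 72 h. Viable cells were then counted by dye exclusion and expressed as cell survival.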
# SH-SY5Y [7] = experiment: Cytotoxicity against human SH-SY5Y assessed as decrease in ERK2 protein level at 5 uM after 20 hrs by Western blotting; format: functional, cell-based
# How it was run: (§4)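 SH-SY5Y cells treated 20 h with 5 μM, then harvested. Protein content and phosphorylation status in cell extracts read by Western blotting at 50 μg protein per lane.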
# HL-60 [8] = experiment: Induction of apoptosis in human HL60 cells assessed as decrease in procaspase 3 level at 5 uM after 4 hrs by Western blotting; format: functional, cell-based
# How it was run: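 HL60 cells incubated 4 h with 5 μM. Extracted proteins analysed by Western blot for the 32 kDa procaspase 3 precursor and its active proteolytic fragment.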
# CCRF-CEM [9] = experiment: Cytotoxicity against human CCRF-CEM cells after 72 hrs by MTT assay; format: functional, cell-based; how it was run: as §1
# SH-SY5Y [10] = experiment: Cytotoxicity against human SH-SY5Y after 72 hrs by trypan blue exclusion assay; format: functional, cell-based
# How it was run: (§5)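 SH-SY5Y neuroblastoma cells incubated with compounds at 1 to 5 μM for the indicated times up to 72 h. Viable cells counted by dye exclusion.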
# SH-SY5Y [11] = experiment: Cytotoxicity against human SH-SY5Y assessed as cell viability at 5 uM after 20 hrs by trypan blue exclusion assay; format: functional; settings: read-out: Activity
# How it was run: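 SH-SY5Y cells exposed to 5 μM for 20 h. Viable cell fraction assessed by dye exclusion.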
# HL-60 [12] = experiment: Induction of apoptosis in human HL60 cells assessed as caspase 3 activation after 4 hrs by DEVDase activity assay; format: functional, cell-based
# How it was run: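 HL60 cells treated 4 h at the indicated doses, then collected. Caspase (DEVDase) activity determined.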
# SH-SY5Y [13] = experiment: Cytotoxicity against human SH-SY5Y assessed as decrease in ERK1 protein level at 5 uM after 20 hrs by Western blotting; format: functional, cell-based; how it was run: as §4
# SH-SY5Y [14] = experiment: Cytotoxicity against human SH-SY5Y assessed as decrease in ERK2 phosphorylation at 5 uM after 20 hrs by Western blotting; format: functional, cell-based; how it was run: as §4
# HL-60 [15] = experiment: Induction of apoptosis in human HL60 cells assessed as caspase 3 activation at 5 uM after 4 hrs by DEVDase activity assay; format: functional, cell-based
# How it was run: (§6)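 HL60 cells exposed to 5 μM for 4 or 24 h. DEVDase (effector caspase 3/7) activity measured on the DEVD peptide substrate.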
# SH-SY5Y [16] = experiment: Cytotoxicity against human SH-SY5Y assessed as p53 protein accumulation at 1 uM after 20 hrs by Western blotting; format: functional, cell-based
# How it was run: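 SH-SY5Y extracts prepared after 20 h incubation at the indicated concentrations. p53 content measured by Western blot, 50 μg protein loaded per point.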
# Calf thymus DNA = experiment: Displacement of ethidium bromide from calf thymus DNA by fluorescence assay; format: nucleic-acid assay, Bos taurus; settings: for Kapp: Bos taurus
# How it was run: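 Fluorometric intercalator displacement. EC50 is the drug concentration that cuts DNA-bound ethidium fluorescence by 50%, given as the mean of three determinations ± SEM. Apparent binding constant is calculated taking the ethidium binding constant as 10^7 M-1.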
# SH-SY5Y [17] = experiment: Induction of apoptosis in human SH-SY5Y cells assessed as caspase 3 activation at 5 uM after 24 hrs by DEVDase activity assay; format: functional, cell-based; how it was run: as §3
# SH-SY5Y [18] = experiment: Cytotoxicity against human SH-SY5Y assessed as decrease in ERK1 phosphorylation at 5 uM after 20 hrs by Western blotting; format: functional, cell-based; how it was run: as §4
# HL-60 [19] = experiment: Induction of apoptosis in human HL60 cells assessed as caspase 3 activation at 5 uM after 24 hrs by DEVDase activity assay; format: functional, cell-based; how it was run: as §6
# SH-SY5Y [20] = experiment: Cytotoxicity against human SH-SY5Y at 1 to 5 uM after 72 hrs by trypan blue exclusion assay; format: functional, cell-based; how it was run: as §5
# SK-BR-3 [21] = experiment: Cytotoxicity against human SKBR3 cells at 10 uM after 72 hrs by MTT assay; format: functional, cell-based; how it was run: as §1
# SH-SY5Y [22] = experiment: Cytotoxicity against human SH-SY5Y at 1 uM after 24 hrs by trypan blue exclusion assay; format: functional, cell-based
# How it was run: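 SH-SY5Y cells given 1 μM. Viability at 24 h scored by dye exclusion.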
# SH-SY5Y [23] = experiment: Cytotoxicity against human SH-SY5Y assessed as p53 protein accumulation at 5 uM after 20 hrs by Western blotting; format: functional, cell-based; how it was run: as §4
# DNA topoisomerase 2-alpha (Homo sapiens), sequence (P11388 whole entry): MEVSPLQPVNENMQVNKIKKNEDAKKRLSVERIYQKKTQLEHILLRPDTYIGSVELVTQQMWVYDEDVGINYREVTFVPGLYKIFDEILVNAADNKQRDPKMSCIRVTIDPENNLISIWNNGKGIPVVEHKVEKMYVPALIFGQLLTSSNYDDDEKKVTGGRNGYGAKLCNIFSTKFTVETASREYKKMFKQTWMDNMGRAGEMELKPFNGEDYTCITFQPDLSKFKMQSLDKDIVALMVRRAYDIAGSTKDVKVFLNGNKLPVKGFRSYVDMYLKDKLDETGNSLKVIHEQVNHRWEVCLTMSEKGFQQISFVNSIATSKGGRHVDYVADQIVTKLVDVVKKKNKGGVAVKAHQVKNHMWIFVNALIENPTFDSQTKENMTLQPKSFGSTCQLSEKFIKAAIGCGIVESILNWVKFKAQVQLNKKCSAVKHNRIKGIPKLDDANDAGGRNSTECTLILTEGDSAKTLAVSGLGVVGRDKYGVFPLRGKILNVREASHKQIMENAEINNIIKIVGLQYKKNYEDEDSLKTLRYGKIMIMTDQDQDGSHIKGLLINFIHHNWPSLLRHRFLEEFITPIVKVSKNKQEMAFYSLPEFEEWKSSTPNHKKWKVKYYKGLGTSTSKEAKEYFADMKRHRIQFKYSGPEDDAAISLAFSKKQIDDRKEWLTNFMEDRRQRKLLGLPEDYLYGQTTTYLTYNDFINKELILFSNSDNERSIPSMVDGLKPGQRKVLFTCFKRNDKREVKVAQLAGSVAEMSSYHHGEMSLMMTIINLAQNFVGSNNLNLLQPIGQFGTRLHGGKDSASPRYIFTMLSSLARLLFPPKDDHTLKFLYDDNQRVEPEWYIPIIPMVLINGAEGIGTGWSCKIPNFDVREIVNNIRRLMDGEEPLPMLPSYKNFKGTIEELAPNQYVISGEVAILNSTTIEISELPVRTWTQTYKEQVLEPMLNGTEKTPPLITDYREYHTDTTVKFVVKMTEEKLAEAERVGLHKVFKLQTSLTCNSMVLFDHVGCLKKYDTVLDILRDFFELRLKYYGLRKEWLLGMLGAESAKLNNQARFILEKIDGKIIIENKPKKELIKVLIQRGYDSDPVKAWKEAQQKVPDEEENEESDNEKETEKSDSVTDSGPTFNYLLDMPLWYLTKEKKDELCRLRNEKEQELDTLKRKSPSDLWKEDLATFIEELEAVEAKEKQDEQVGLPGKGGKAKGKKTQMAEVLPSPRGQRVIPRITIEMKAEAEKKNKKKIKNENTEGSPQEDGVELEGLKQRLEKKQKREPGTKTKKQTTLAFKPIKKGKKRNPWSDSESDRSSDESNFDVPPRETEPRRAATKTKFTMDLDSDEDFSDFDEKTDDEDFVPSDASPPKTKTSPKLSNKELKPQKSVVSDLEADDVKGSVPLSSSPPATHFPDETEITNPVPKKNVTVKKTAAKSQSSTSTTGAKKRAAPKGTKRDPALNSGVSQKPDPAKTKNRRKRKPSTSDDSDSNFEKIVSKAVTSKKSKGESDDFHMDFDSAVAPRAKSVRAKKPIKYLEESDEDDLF
structure (smiles),measurement,setting,value
COc1ccccc1CNCCN1C(=O)c2cccc3cccc(c23)C1=O,Activity,CCRF-CEM [1],inactive
same,Activity,[2],inactive
same,Activity,[3],inactive
same,pIC50,SK-BR-3 [4],5.70
COc1ccccc1CNCCN1C(=O)c2ccc3c4c(ccc(c24)C1=O)C(=O)N(CCNCc1ccccc1OC)C3=O,Activity,H9c2,Active
same,pIC50,HL-60 [5],6.05
same,Activity,Jurkat,Active
same,viability at 1 µM,SH-SY5Y [6],60%
same,Activity,SH-SY5Y [7],Active
same,Activity,HL-60 [8],Active
same,pIC50,CCRF-CEM [9],5.89
same,Activity,[2],inactive
same,Activity,[3],inactive
same,pIC50,SH-SY5Y [10],5.85
same,viability at 5 µM,SH-SY5Y [11],70%
same,Activity,HL-60 [12],Dose-dependent effect
same,Activity,SH-SY5Y [13],Active
same,pIC50,SK-BR-3 [4],6.15
same,Activity,SH-SY5Y [14],Active
same,Activity,HL-60 [15],Active
same,Activity,SH-SY5Y [16],Active
same,pEC50,Calf thymus DNA,7.03
same,Kapp,Calf thymus DNA,2.72 ×10⁸ /M
same,Activity,SH-SY5Y [17],Active
same,Activity,SH-SY5Y [18],Active
same,Activity,HL-60 [19],Active
same,Activity,SH-SY5Y [20],Active
COc1ccccc1CNCCCCN1C(=O)c2ccc3c4c(ccc(c24)C1=O)C(=O)N(CCCCNCc1ccccc1OC)C3=O,pIC50,CCRF-CEM [9],6.10
same,pIC50,SK-BR-3 [4],6.15
COc1ccccc1CNCCCCCCCCCN1C(=O)c2cccc3cccc(c23)C1=O,pIC50,CCRF-CEM [9],5.89
same,Activity,[2],inactive
same,Activity,[3],inactive
same,pIC50,SK-BR-3 [4],6.30
COc1ccccc1CNCCCCCCCN1C(=O)c2cccc3cccc(c23)C1=O,Activity,CCRF-CEM [1],inactive
same,Activity,SK-BR-3 [21],inactive
COc1ccccc1CNCCCCN1C(=O)c2cccc3cccc(c23)C1=O,pIC50,CCRF-CEM [9],5.49
same,pIC50,SK-BR-3 [4],5.77
COc1ccccc1CNCCCCCCN1C(=O)c2ccc3c4c(ccc(c24)C1=O)C(=O)N(CCCCCCNCc1ccccc1OC)C3=O,pIC50,CCRF-CEM [9],5.66
same,pIC50,SK-BR-3 [4],5.92
COc1ccccc1CNCCCCCCCCCCN1C(=O)c2ccc3c4c(ccc(c24)C1=O)C(=O)N(CCCCCCCCCCNCc1ccccc1OC)C3=O,pIC50,CCRF-CEM [9],6.15
same,pIC50,SK-BR-3 [4],6.70
COc1ccccc1CNCCCCCCCCCN1C(=O)c2ccc3c4c(ccc(c24)C1=O)C(=O)N(CCCCCCCCCNCc1ccccc1OC)C3=O,pIC50,CCRF-CEM [9],5.85
same,pIC50,SK-BR-3 [4],6.40
COc1ccccc1CNCCCN1C(=O)c2ccc3c4c(ccc(c24)C1=O)C(=O)N(CCCNCc1ccccc1OC)C3=O,pIC50,HL-60 [5],5.92
same,Activity,SH-SY5Y [7],Active
same,Activity,HL-60 [8],Active
same,pIC50,CCRF-CEM [9],6.40
same,Activity,[2],inactive
same,Activity,[3],inactive
same,Activity,SH-SY5Y [22],inactive
same,pIC50,SH-SY5Y [10],5.85
same,viability at 5 µM,SH-SY5Y [11],70%
same,Activity,HL-60 [12],Dose-dependent effect
same,Activity,SH-SY5Y [13],Active
same,pIC50,SK-BR-3 [4],6.70
same,Activity,SH-SY5Y [14],Active
same,Activity,HL-60 [15],Active
same,pEC50,Calf thymus DNA,6.91
same,Kapp,Calf thymus DNA,2.07 ×10⁸ /M
same,Activity,SH-SY5Y [18],Active
same,Activity,HL-60 [19],Active
same,Activity,SH-SY5Y [20],Active
COc1ccccc1CNCCCCCCCN1C(=O)c2ccc3c4c(ccc(c24)C1=O)C(=O)N(CCCCCCCNCc1ccccc1OC)C3=O,pIC50,CCRF-CEM [9],5.60
same,pIC50,SK-BR-3 [4],5.77
COc1ccccc1CNCCCCCCCCCCN1C(=O)c2cccc3cccc(c23)C1=O,pIC50,CCRF-CEM [9],5.10
same,pIC50,SK-BR-3 [4],5.70
COc1ccccc1CNCCCCCCN1C(=O)c2cccc3cccc(c23)C1=O,Activity,CCRF-CEM [1],inactive
same,Activity,SK-BR-3 [21],inactive
CN(C)CCN1C(=O)c2cccc3cc([N+](=O)[O-])cc(c23)C1=O [MITONAFIDE],pIC50,HL-60 [5],5.80
same,Activity,SH-SY5Y [23],Active
same,Activity,SH-SY5Y [7],Active
same,viability at 5 µM,SH-SY5Y [11],70%
same,Activity,SH-SY5Y [13],Active
same,Activity,SH-SY5Y [14],inactive
same,Activity,HL-60 [15],Active
same,pEC50,Calf thymus DNA,4.94
same,Kapp,Calf thymus DNA,2.2 ×10⁶ /M
same,Activity,SH-SY5Y [18],inactive
same,Activity,HL-60 [19],Active
COc1ccccc1CNCCCN1C(=O)c2cccc3cccc(c23)C1=O,Activity,CCRF-CEM [1],inactive
same,Activity,SK-BR-3 [21],inactive
COc1ccccc1CNCCCCCN1C(=O)c2cccc3cccc(c23)C1=O,Activity,CCRF-CEM [1],inactive
same,Activity,SK-BR-3 [21],inactive
COc1ccccc1CNCCCCCN1C(=O)c2ccc3c4c(ccc(c24)C1=O)C(=O)N(CCCCCNCc1ccccc1OC)C3=O,pIC50,CCRF-CEM [9],5.96
same,pIC50,SK-BR-3 [4],5.96
COc1ccccc1CNCCCCCCCCN1C(=O)c2cccc3cccc(c23)C1=O,pIC50,CCRF-CEM [9],5.92
same,pIC50,SK-BR-3 [4],5.85
COc1ccccc1CNCCCCCCCCN1C(=O)c2ccc3c4c(ccc(c24)C1=O)C(=O)N(CCCCCCCCNCc1ccccc1OC)C3=O,pIC50,CCRF-CEM [9],5.80
same,pIC50,SK-BR-3 [4],6.00
